According to ChEMBL document CHEMBL1799976, “Neurosteroid analogues. 15. A comparative study of the anesthetic and GABAergic actions of alphaxalone, Δ16-alphaxalone and their corresponding 17-carbonitrile analogues” (Bioorg Med Chem Lett, 2010):
Calls of active or inactive are those of the source. The rule behind the calls is not given here.

How the values were obtained:
Oocyte [1] = assay: Modulation of rat GABA-A alpha1beta2gamma2L receptor expressed in Xenopus oocytes assessed as increase of GABA-induced chloride current at 0.1 uM by two electrode voltage-clamp method relative to control; type: cell-based
Outline: (§1)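 Two-electrode recording of GABA currents in Xenopus oocytes expressing rat α1β2γ2L GABA-A receptors. The control current was evoked with 2 μM GABA, then compound was co-applied at 0.1, 1 or 10 μM. Each value is the current with compound divided by the current without it, from at least four oocytes (SEM, N ≥ 4).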

Oocyte [2] = assay: Modulation of rat GABA-A alpha1beta2gamma2L receptor expressed in Xenopus oocytes assessed as increase of GABA-induced chloride current at 1 uM by two electrode voltage-clamp method relative to control; type: cell-based; outline: as §1
Oocyte [3] = assay: Modulation of rat GABA-A alpha1beta2gamma2L receptor expressed in Xenopus oocytes assessed as increase of GABA-induced chloride current at 10 uM by two electrode voltage-clamp method relative to control; type: cell-based; outline: as §1
Oocyte [4] = assay: Modulation of rat GABA-A alpha1beta2gamma2L receptor expressed in Xenopus oocytes assessed as increase of chloride current at 10 uM by two electrode voltage-clamp method relative to GABA; type: cell-based
Outline: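 Direct gating test on oocytes expressing rat α1β2γ2L GABA-A receptors. Compound was applied alone at 10 μM with no GABA. The current is expressed as compound-only current divided by the current to 2 μM GABA, from at least four oocytes (SEM).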

Xenopus laevis [5] = assay: Anesthetic effect on prelimb-bud stage of Xenopus laevis tadpole assessed as loss of righting reflex; type: functional, organism-based
Outline: (§2)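 Behavioural reflex end points in tadpoles, with 10 animals at each of five or more concentrations. The highest concentration tested was 10 μM, and "none" means no reflex was lost at that level. EC50 was taken for each reflex, with error given as standard error of the mean.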

Xenopus laevis [6] = assay: Anesthetic effect on prelimb-bud stage of Xenopus laevis tadpole assessed as loss of swimming reflex; type: functional, organism-based; outline: as §2
Xenopus laevis [7] = assay: Anesthetic effect on prelimb-bud stage of Xenopus laevis tadpole assessed as loss of swimming reflex at 3 uM; type: functional, organism-based
Outline: (§3)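 Swimming-reflex scoring in tadpoles at single bath concentrations of 3 μM and 10 μM. Results are reported as whether the tadpoles kept or lost the reflex at each concentration.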

Xenopus laevis [8] = assay: Anesthetic effect on prelimb-bud stage of Xenopus laevis tadpole assessed as loss of swimming reflex at 10 uM; type: functional, organism-based; outline: as §3
[9] = Displacement of [35S]TBPS from GABA-A receptor picrotoxin binding site in rat brain cortical membranes after 2 hrs by scintillation counting; type: cell membranes, Membrane
Oocyte [10] = assay: Modulation of rat GABA-A alpha1beta2gamma2L receptor expressed in Xenopus oocytes assessed as increase of GABA-induced chloride current by two electrode voltage-clamp method relative to control; type: cell-based; outline: as §1

C[C@]12CC[C@@H](O)C[C@@H]1CC[C@@H]1[C@@H]2C(=O)C[C@]2(C)C(C#N)=CC[C@@H]12
fold change (FC) (Oocyte [1]): 1.49 | fold change (FC) (Oocyte [2]): 4.07 | fold change (FC) (Oocyte [3]): 23.8 | fold change (FC) (Oocyte [4]): 0.21 | EC50 (Xenopus laevis [5]): 1040 nM | EC50 (Xenopus laevis [6]): 5480 nM | Activity (Xenopus laevis [7]): inactive | Activity (Xenopus laevis [8]): Active | IC50 [9]: 361 nM

CC(=O)C1=CC[C@H]2[C@@H]3CC[C@H]4C[C@H](O)CC[C@]4(C)[C@H]3C(=O)C[C@]12C
fold change (FC) (Oocyte [1]): 0.94 | fold change (FC) (Oocyte [2]): 0.97 | fold change (FC) (Oocyte [3]): 1.87 | fold change (FC) (Oocyte [4]): 0.08 | EC50 (Xenopus laevis [5]): > 10000 nM | Activity (Xenopus laevis [8]): inactive | IC50 [9]: 2220 nM

CC(=O)[C@H]1CC[C@H]2[C@@H]3CC[C@H]4C[C@H](O)CC[C@]4(C)[C@H]3C(=O)C[C@]12C [ALFAXALONE]
fold change (FC) (Oocyte [1]): 2.91 | fold change (FC) (Oocyte [2]): 4.7 | fold change (FC) (Oocyte [3]): 19.6 | fold change (FC) (Oocyte [4]): 0.11 | EC50 (Xenopus laevis [5]): 1120 nM | EC50 (Xenopus laevis [6]): 5480 nM | Activity (Xenopus laevis [7]): inactive | Activity (Xenopus laevis [8]): Active | Activity (Oocyte [10]): Dose-dependent effect

C[C@]12CC[C@@H](O)C[C@@H]1CC[C@H]1[C@@H]3CC[C@H](C#N)[C@@]3(C)CC(=O)[C@@H]12
fold change (FC) (Oocyte [1]): 1.12 | fold change (FC) (Oocyte [2]): 4.59 | fold change (FC) (Oocyte [3]): 21.1 | fold change (FC) (Oocyte [4]): 0.14 | EC50 (Xenopus laevis [5]): 720 nM | EC50 (Xenopus laevis [6]): 5480 nM | Activity (Xenopus laevis [7]): inactive | Activity (Xenopus laevis [8]): Active | IC50 [9]: 190 nM
